Screening results deposited in PubChem BioAssay by several laboratories.
An excerpt weighted towards active compounds, which were near 1.6% of everything screened.
NR2E3 ag-1: activates human photoreceptor nuclear receptor NR2E3; Q9Y5X4; GST-NR2E3/biotin-RetCOR TR-FRET, 1536-well; inhibition of corepressor binding, % at 4.78 µM; 320,000 compounds, 0.12% hits; AID 2300;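 active means percent inhibition above the cutoff of mean plus 3 SD of all tested compounds, set per screening campaign, cut at about 20% in these data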;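 further: 0% = DMSO wells and 100% = biotin wells as full block of FRET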
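System: GST-NR2E3 and biotin-RetCOR proteins; probe or stimulus: 7 nM biotin-RetCOR; doses: compound at 4.8 µM, single dose; schedule: Compound–protein incubation for 5 h at 4 °C; detection: time-resolved FRET; read-out: percent inhibition; controls: biotin wells as high control, 0.6% DMSO wells as low control; format: 1536-well plates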
VLA-4 inh: inhibition in a human VLA-4 binding assay | AID 2557 | VLA-4 expressing cells, ligand binding flow cytometry | 330,000 compounds, 0.2% hits | inhibition, % (about 7 µM as worked out from the volumes in the protocol) | P13612; in the data active means inhibition above about 50%
Rev-erbA mod: modulators of human Rev-erb alpha DNA binding. Rev-erbα–FITC-DNA binding, fluorescence polarization, 90 min. activity, % at 10 µM. 370,000 compounds, 0.79% hits;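 active means activity above about 14%, limit read from the data; passing the limit was not always enough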;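 further: 0% = DMSO wells with 35 nM protein and 100% = DMSO wells with 750 nM protein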
PG9 binder: PG9 antibody binding by small molecule | 360,000 compounds, 0.43% hits | TR-FRET gp120-PG9 antibody binding | AID 624416 | inhibition, % at 6.7 µM; in the data active means inhibition above about 8.5%
NR2E3 ag-2: agonists of human NR2E3 nuclear receptor. Q9Y5X4. CHO-S Gal4-NCOR/VP16-NR2E3 two-hybrid, luciferase. inhibition of corepressor binding, % at 3.98 µM. 360,000 compounds, 0.35% hits;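 active means inhibition above the mean of all tested compounds plus 3 SD, cut at about 70% in these data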;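 further: 0% = DMSO with NR2E3 transfected cells and 100% = cells lacking NR2E3 construct; higher means lower luciferase signal from less NR2E3 corepressor binding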
NR1D1 mod conf: Rev-erb alpha (human) modulation, hit confirmation. 3,000 compounds, 61% hits. Rev-erb alpha FITC-DNA binding, fluorescence polarization, 90 min. shares compounds with Rev-erbA mod. activation, % at 25 µM;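 active means activation at or above a set limit, or at least 3 SD above the negative control mean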;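 further: 0% = 35 nM protein with DMSO and 100% = 750 nM protein high control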
RORg counter: counter-screen for Rev-erb alpha modulators: RORgamma DNA binding; purified RORgamma protein-FITC-DNA binding, fluorescence polarization; 910 compounds, 8% hits; IC50, µM; shares compounds with Rev-erbA mod; AID 1259320;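 active means Compounds whose fitted half-maximal concentration for disrupting protein-DNA binding is below 10 micromolar; the record names Rev-erb in its text, so the target is in doubt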
Active calls of the source: *; i = inactive; / = not tested or not shown.

SMILES | NR2E3 ag-1 | VLA-4 inh | Rev-erbA mod | PG9 binder | NR2E3 ag-2 | NR1D1 mod conf | others
Cc1c(N=C2N=C(NC(=O)c3cccs3)c3ccccc32)c(=O)n(-c2ccccc2)n1C | 1.0 | -99.8 | 18.0* | -0.4 | -0.4 | 16.3
Cc1ccc(-n2nnnc2SCC(=O)c2c(N)n(C3CC3)c(=O)[nH]c2=O)cc1C | 1.6 | 9.1 | 20.8* | 1.6 | 19.7 | 13.5*
Cc1ccc(OCC(=O)Nc2ccc(O)c(-c3nc4ccccc4o3)c2)cc1 | 1.8 | -5.7 | 102.6* | 6.6 | -13.1 | 38.4* | RORg counter=i
COc1ccc(-n2nc(C(=O)NCC(=O)N3CCN(c4ccccc4F)CC3)c3ccccc3c2=O)cc1 | 2.6 | -2.8 | 25.4* | 4.8 | -42.6 | -8.3
COc1ccc(C2C(C(=O)c3ccc(C)o3)=C(O)C(=O)N2Cc2ccco2)cc1OC (stereo not drawn) | 8.0 | -13.4 | -1.4 | -0.8 | -27.2 | /
CCCN1C(=O)c2cccc3c(N4CCCCC4)ccc(c23)C1=O | -1.4 | -281.6 | 96.0* | -0.3 | -46.5 | 96.8* | RORg counter=>40
CN1/C(=C\C=C2/SC(=S)NC2=O)C(C)(C)c2ccccc21 | 0.9 | i | 37.4* | -5.6 | 2.3 | 18.9*
CCC(C)[C@@H](C(=O)OC)N(Cc1cn(Cc2ccccc2)nn1)S(=O)(=O)c1ccccc1Br (stereo partly drawn) | / | / | 3.6 | / | / | /
CCc1nnc(NC(=O)c2nc(S(=O)(=O)Cc3ccccc3)ncc2Cl)s1 | 6.6 | 6.0 | 4.5 | -3.5 | 31.5 | /
CCC(C)NC(=O)C(Cc1ccccc1)NS(=O)(=O)c1ccc2c(c1)oc(=O)n2C (stereo not drawn) | -1.8 | -0.4 | 3.4 | -0.9 | -13.8 | /
Cc1ccc(C2c3c(n[nH]c3C(C)C)C(=O)N2c2ccccc2)cc1 (stereo not drawn) | / | / | -1.8 | 2.0 | / | /
COc1ccc2oc(C(=O)Nc3nc4ccc(S(C)(=O)=O)cc4s3)c(C)c2c1 | -2.8 | 2.5 | 30.8* | -1.1 | 8.8 | 0.3
COC(=O)c1cc(NC(=O)c2ccccc2)c(=O)oc1/C=C/Nc1ccc(Oc2ccccc2)cc1 | / | / | 33.0* | -0.5 | 11.3 | 6.2
CC1CCC2(CC1)CCC2NCc1ccc(Br)cc1 (stereo not drawn) | / | / | 0.4 | / | / | /
Cn1c(-c2ccc(C#N)cc2)c(C#Cc2ccccc2)c2ccccc21 | / | / | -1.1 | 5.5 | -41.0 | /
Cc1ccccc1-n1c(SCC(=O)Nc2ccccc2Cl)nc2n[nH]c(C)c2c1=N | -2.0 | -14.1 | 0.1 | -1.1 | 4.3 | /
ON=C1c2ccccc2-c2ccc(Br)cc21 | / | / | 4.9 | 0.4 | -37.8 | /
O=S(=O)(c1ccccc1)N1CCN(c2cc(-c3ccccc3)nc3ncnn23)CC1 | -0.5 | -10.5 | 17.2 | -0.5 | -0.8 | /
COc1ccc(-c2nc3c(c(=O)c4ccccc4n3C)c(=O)n2Cc2ccccc2)cc1 | -0.5 | -1.4 | 48.4* | 0.7 | -31.9 | 50.1* | RORg counter=>40
Cc1cccc(-c2cccc3c4c([nH]c23)[C@@H]2C[C@H](N(C)C(=O)OCc3ccccc3)[C@H]([C@H](C)O)CN2CC4)c1 | / | / | -1.3 | / | / | /
CC(=O)O[C@]1(C(C)=O)CCC2C3C=C(Cl)C4=CC(=O)[C@@H]5C[C@@H]5[C@]4(C)C3CC[C@@]21C (stereo partly drawn) | / | / | -8.2 | / | / | /
CCOc1ccc(NC(=O)CNC(=O)c2nn(-c3ccc(OC)cc3)c(=O)c3ccccc23)cc1 | 4.5 | -6.5 | 32.1* | 3.8 | 6.1 | 10.7
Cc1cccc(N2CCN(C(=O)CCCn3c(=S)[nH]c4cc5c(cc4c3=O)OCO5)CC2)c1C | -0.1 | 0.9 | 24.4* | 4.8 | 3.1 | 19.6*
CCOC(=O)Nc1ccc2c(COC(=O)CNS(=O)(=O)c3ccc(NC(C)=O)cc3)cc(=O)oc2c1 | 4.8 | 33.1 | 54.5* | 6.0 | -6.6 | 34.7* | RORg counter=>40
CCNC(=O)CCC/C=C\C[C@@H]1[C@@H](/C=C/[C@@H](O)CCc2ccccc2)[C@H](O)C[C@@H]1O | / | / | 9.7 | / | / | /
SMILES | NR2E3 ag-1 | VLA-4 inh | Rev-erbA mod | PG9 binder | NR2E3 ag-2 | NR1D1 mod conf | others
Cc1ccc(-c2c(C#N)c(N)n(-c3ccccc3C)c(=O)c2C#N)cc1 | / | / | -3.6 | -1.4 | -1.9 | /
CC(=O)N1CCc2c(sc(NC(=O)C3CC3)c2-c2nc3ccccc3s2)C1 | 6.1 | -34.7 | 169.8* | 0.4 | -20.0 | 5.1
COc1ccc(-c2cc3ncc(C(C)=O)c(C)n3n2)cc1 | -0.5 | 1.1 | 36.0* | 0.1 | -10.1 | 12.8
Nc1[nH]c2cc(C(F)(F)F)ccc2c1C(=O)NC1CCCCC1 | / | / | 1.8 | / | / | /
CCc1cc2cc3c(cc2nc1SCC(=O)Nc1nccs1)OCO3 | 2.2 | -0.9 | 224.8* | 14.5* | -19.2 | 122.5* | RORg counter=>40
O=C(NCc1ccc(-c2nc3ccccc3s2)cc1)c1ccco1 | -0.1 | 0.9 | 6.7 | -0.1 | -83.7 | /
